Assay results as given in ChEMBL document CHEMBL1687818, “Mechanistic studies of the inactivation of TEM-1 and P99 by NXL104, a novel non-beta-lactam beta-lactamase inhibitor” (Antimicrob Agents Chemother, 2010).

How the values were obtained:
[1] = Inhibition of beta-lactamase TEM-1 assessed as inactivation rate constant for longer incubation time yield of enzyme by spectrophotometry
[2] = Inhibition of beta-lactamase TEM-1 assessed as inactivation rate constant by spectrophotometry
Method in brief: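 Reporter-substrate method at 37°C: purified TEM-1 at 0.25 nM was added to 100 µM nitrocefin plus inhibitor at various concentrations, and hydrolysis was followed at 485 nm for 60 s. kobs was taken from the time courses, and K and k2 came from a plot of [I]/kobs against [I]. Means of at least two independent experiments.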

Activity [2] [s⁻¹] | SMILES | Activity [1] [s⁻¹]
– | C[C@]1(Cn2ccnn2)[C@H](C(=O)O)N2C(=O)C[C@H]2S1(=O)=O | 0.02
0.11 | NC(=O)[C@@H]1CC[C@@H]2CN1C(=O)N2OS(=O)(=O)O (relative stereo) | –
– | O=C(O)[C@H]1/C(=C/CO)O[C@@H]2CC(=O)N21 | 0.03
